{"source": "ChEMBL document CHEMBL1124645", "about": "“Minimum-structure enkephalin analogues incorporating L-tyrosine, D(or L)-phenylalanine, and a diamine spacer” (J Med Chem, 1989)"}
{"species": "Cavia porcellus", "assay": "Percentage inhibition of compound against morphine at 10 e-7 M in guinea pig ileum tissue", "assay_type": "functional", "outline": "(§1)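 Hartley male guinea pigs (400–450 g); 3–4-cm segments of terminal ileum in a 3.5-mL Krebs bath at 37 ± 0.5 °C, gassed with 95% O2-5% CO2. […] Each was tested at least twice per preparation. Results are the average of at least three ilea from different animals.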", "units": {"inhibition at 0.1 µM": "%"}}
{"smiles": "CC(=O)NC(Cc1ccccc1)C(=O)NC(C)(C)CNC(=O)C(N)Cc1ccc(O)cc1", "note": "(stereo in doubt)", "inhibition at 0.1 µM": 47}
{"smiles": "CC(=O)N[C@H](Cc1ccccc1)C(=O)NCC(C)(C)NC(=O)C(N)Cc1ccc(O)cc1", "note": "(some centres not stated)", "inhibition at 0.1 µM": 43.5}
{"smiles": "CC(=O)N[C@H](Cc1ccccc1)C(=O)NC(C)(C)CNC(=O)C(N)Cc1ccc(O)cc1", "note": "(some centres not stated)", "inhibition at 0.1 µM": 40}
{"smiles": "CC(=O)N[C@H](Cc1ccccc1)C(=O)NCCNC(=O)C(N)Cc1ccc(O)cc1", "note": "(some centres not stated)", "inhibition at 0.1 µM": 40}
{"smiles": "CC(=O)NC(Cc1ccccc1)C(=O)NCCNC(=O)C(N)Cc1ccc(O)cc1", "note": "(stereo in doubt)", "inhibition at 0.1 µM": 49.5}
{"smiles": "CC(=O)NC(Cc1ccccc1)C(=O)NCC(C)(C)NC(=O)C(N)Cc1ccc(O)cc1", "note": "(stereo in doubt)", "inhibition at 0.1 µM": 47}
{"smiles": "N[C@H](Cc1ccccc1)C(=O)NCCNC(=O)[C@@H](N)Cc1ccc(O)cc1", "inhibition at 0.1 µM": 49.5}
{"species": "Cavia porcellus", "assay": "Ability to display a naloxone-reversible inhibition of electrically induced contractions in GPI by Morphine at 0.1 uM", "assay_type": "functional", "outline": "as §1", "units": {"Inhibition": "%"}}
{"smiles": "CC(=O)N[C@H](Cc1ccccc1)C(=O)NCC(C)(C)NC(=O)C(N)Cc1ccc(O)cc1", "note": "(some centres not stated)", "Relative potency": 21.2}
{"smiles": "CC(=O)NC(Cc1ccccc1)C(=O)NCCC(C)(C)NC(=O)C(N)Cc1ccc(O)cc1", "note": "(stereo in doubt)", "Inhibition": 47, "Relative potency": 0.052}
{"smiles": "CC(=O)N[C@H](Cc1ccccc1)C(=O)NCCCNC(=O)C(N)Cc1ccc(O)cc1", "note": "(some centres not stated)", "Inhibition": 47, "Relative potency": 0.0077}
{"smiles": "CC(=O)N[C@H](Cc1ccccc1)C(=O)NC(C)(C)CNC(=O)C(N)Cc1ccc(O)cc1", "note": "(some centres not stated)", "Relative potency": 0.27}
{"smiles": "CC(=O)N[C@H](Cc1ccccc1)C(=O)NCCNC(=O)C(N)Cc1ccc(O)cc1", "note": "(some centres not stated)", "Relative potency": 1.6}
{"smiles": "CC(=O)NC(Cc1ccccc1)C(=O)NCC(C)(C)NC(=O)C(N)Cc1ccc(O)cc1", "note": "(stereo in doubt)", "Relative potency": 10}
{"smiles": "CC(=O)N[C@H](Cc1ccccc1)C(=O)NCCC(C)(C)NC(=O)C(N)Cc1ccc(O)cc1", "note": "(some centres not stated)", "Inhibition": 40, "Relative potency": 0.22}
{"species": "Cavia porcellus", "assay": "Ability to display a naloxone-reversible inhibition of electrically induced contractions in GPI in the presence of 1.0 uM bestatin at concentration 10 e-6 M", "assay_type": "functional", "units": {"Inhibition": "%"}}
{"smiles": "CC(=O)NC(Cc1ccccc1)C(=O)NC(C)(C)CNC(=O)C(N)Cc1ccc(O)cc1", "note": "(stereo in doubt)", "Inhibition": 16.3}
{"smiles": "CC(=O)N[C@H](Cc1ccccc1)C(=O)NCC(C)(C)NC(=O)C(N)Cc1ccc(O)cc1", "note": "(some centres not stated)", "Inhibition": 91.5}
{"smiles": "CC(=O)NC(Cc1ccccc1)C(=O)NCCC(C)(C)NC(=O)C(N)Cc1ccc(O)cc1", "note": "(stereo in doubt)", "Inhibition": 50.5}
{"smiles": "CC(=O)NC(Cc1ccccc1)C(=O)NCCCNC(=O)C(N)Cc1ccc(O)cc1", "note": "(stereo in doubt)", "Inhibition": 5}
{"smiles": "CC(=O)N[C@H](Cc1ccccc1)C(=O)NCCCNC(=O)C(N)Cc1ccc(O)cc1", "note": "(some centres not stated)", "Inhibition": 29.5}
{"smiles": "CC(=O)N[C@H](Cc1ccccc1)C(=O)NC(C)(C)CNC(=O)C(N)Cc1ccc(O)cc1", "note": "(some centres not stated)", "Inhibition": 42.5}
{"smiles": "N[C@@H](Cc1ccccc1)C(=O)NCCNC(=O)[C@@H](N)Cc1ccc(O)cc1", "Inhibition": 12}
{"smiles": "CC(=O)N[C@H](Cc1ccccc1)C(=O)NCCNC(=O)C(N)Cc1ccc(O)cc1", "note": "(some centres not stated)", "Inhibition": 89.5}
{"smiles": "CC(=O)NC(Cc1ccccc1)C(=O)NCCNC(=O)C(N)Cc1ccc(O)cc1", "note": "(stereo in doubt)", "Inhibition": 10}
{"smiles": "CC(=O)NC(Cc1ccccc1)C(=O)NCC(C)(C)NC(=O)C(N)Cc1ccc(O)cc1", "note": "(stereo in doubt)", "Inhibition": 79.3}
{"smiles": "CC(=O)N[C@H](Cc1ccccc1)C(=O)NCCC(C)(C)NC(=O)C(N)Cc1ccc(O)cc1", "note": "(some centres not stated)", "Inhibition": 53}
{"smiles": "N[C@H](Cc1ccccc1)C(=O)NCCNC(=O)[C@@H](N)Cc1ccc(O)cc1", "Inhibition": 8}
{"species": "Cavia porcellus", "assay": "Ability to display a naloxone-reversible inhibition of electrically induced contractions in GPI by Morphine at 0.5 uM", "assay_type": "functional", "units": {"Inhibition": "%"}}
{"smiles": "N[C@@H](Cc1ccccc1)C(=O)NCCNC(=O)[C@@H](N)Cc1ccc(O)cc1", "Inhibition": 49.5}
{"species": "Cavia porcellus", "assay": "Ability to display a naloxone-reversible inhibition of electrically induced contractions in GPI in the presence of 1 uM bestatin at concentration 2 uM", "units": {"Inhibition": "%"}}
{"smiles": "CC(=O)NC(Cc1ccccc1)C(=O)NCCCNC(=O)C(N)Cc1ccc(O)cc1", "note": "(stereo in doubt)", "Inhibition": 8}
{"species": "Cavia porcellus", "assay": "Inhibitory activity in guinea pig ileum tissue in the absence and presence of 10 nM naloxone", "assay_type": "functional", "units": {"Ke": "nM"}}
{"smiles": "CC(=O)N[C@H](Cc1ccccc1)C(=O)NCC(C)(C)NC(=O)C(N)Cc1ccc(O)cc1", "note": "(some centres not stated)", "Ke": 4.2}
{"smiles": "CC(=O)NC(Cc1ccccc1)C(=O)NCCC(C)(C)NC(=O)C(N)Cc1ccc(O)cc1", "note": "(stereo in doubt)", "Ke": 2.1}
{"smiles": "CC(=O)N[C@H](Cc1ccccc1)C(=O)NCCCNC(=O)C(N)Cc1ccc(O)cc1", "note": "(some centres not stated)", "Ke": 4.4}
{"smiles": "CC(=O)N[C@H](Cc1ccccc1)C(=O)NCCNC(=O)C(N)Cc1ccc(O)cc1", "note": "(some centres not stated)", "Ke": 4}
{"smiles": "CC(=O)NC(Cc1ccccc1)C(=O)NCC(C)(C)NC(=O)C(N)Cc1ccc(O)cc1", "note": "(stereo in doubt)", "Ke": 1.4}
{"smiles": "CC(=O)N[C@H](Cc1ccccc1)C(=O)NCCC(C)(C)NC(=O)C(N)Cc1ccc(O)cc1", "note": "(some centres not stated)", "Ke": 3.3}
